From ChEMBL document CHEMBL4350958, “Rational Design of Short Peptide Variants by Using Kunitzin-RE, an Amphibian-Derived Bioactivity Peptide, for Acquired Potent Broad-Spectrum Antimicrobial and Improved Therapeutic Potential of Commensalism Coinfection of Pathogens” (J Med Chem, 2019)
Active and inactive are the calls of the source. The calls are words filed in the database; no cut-off is given here. Where a SMILES comes first, the peptide text is derived from it.

Columns and labels:
Staphylococcus aureus [1] = assay: Bactericidal activity against Staphylococcus aureus ATCC 29213 assessed as reduction in bacterial growth at MBC measured within 30 mins by time-kill assay relative to control; format: functional; design: scale not given: the % may be the effect or the level left
In short: (§1)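 Time-kill: cells at a final 0.5–1×10^5 CFU/mL were exposed to peptide at 1×MBC/MFC. Aliquots were removed at intervals to count survivors against an untreated control. Means of three independent experiments, each with three technical replicates.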

Candida albicans [2] = assay: Fungicidal activity against Candida albicans cgmcc2.2086 assessed as reduction in bacterial growth at MFC measured within 3 mins by time-kill assay relative to control; format: functional; design: scale not given: the % may be the effect or the level left; in short: as §1
Pseudomonas aeruginosa [3] = assay: Bactericidal activity against gentamicin-resistant Pseudomonas aeruginosa ATCC 27853 incubated for 24 hrs followed by replating on agar plate and measured after overnight incubation; format: functional, organism-based
Pseudomonas aeruginosa [4] = assay: Bactericidal activity against melittin-resistant Pseudomonas aeruginosa ATCC 27853 incubated for 24 hrs followed by replating on agar plate and measured after overnight incubation; format: functional, organism-based
Candida albicans [5] = assay: Antifungal activity against Candida albicans cgmcc2.2086 infected in C57BL/6 mouse model of keratitis assessed as reduction in fungal hyphae infiltration into corneal stroma at 1 to 5 mg/ml administered as topical eye drop every 5 mins for first 4 hrs and every 30 mins for next 7 hrs measured post-last dose by periodic acid schiff staining-based histological analysis; format: functional, organism-based
Staphylococcus aureus [6] = assay: Disruption of plasma membrane integrity in Staphylococcus aureus ATCC 29213 at MBC measured after 30 mins using FITC-labeled compound by propidium iodide staining-based microscopic analysis; format: organism-based
In short: (§2)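 E. coli ATCC 25922 or S. aureus ATCC 29213 (OD600 0.2) incubated with FITC-labeled peptide at 1×MBC, 37 °C, 30 min. Cells washed, resuspended with PI (10 μg/mL) in PBS, smeared and imaged by superresolution microscopy using 488 and 535 nm filters for FITC and PI. Peptide-free cells served as controls. Three independent scans.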

Escherichia coli [7] = assay: Disruption of plasma membrane integrity in Escherichia coli ATCC 25922 at MBC measured after 30 mins using FITC-labeled compound by propidium iodide staining-based microscopic analysis; format: organism-based; in short: as §2
Lipid bilayer [8] = assay: Induction of membrane disruption in PG/CL/PE large unilamellar vesicles assessed as calcein-entrapped liposome leakage at 8 uM after 15 mins by spectrofluorophotometric assay relative to control
In short: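 Calcein (70 mM)-loaded LUVs of PG/CL/PE (2:1:7 w/w/w, E. coli membrane mimic), made by freeze-thaw and 100-nm extrusion, free dye removed on Sephadex G-50. LUVs (100 μM) exposed to peptide (1–64 μM) for 15 min. Leakage read at ex 490/em 520 nm: liposomes alone are background, Triton X-100 is 100%. Independent triplicates.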

Lipid bilayer [9] = assay: Induction of membrane disruption in PC/CL large unilamellar vesicles assessed as calcein-entrapped liposome leakage at 1 to 64 uM after 15 mins by spectrofluorophotometric assay relative to control; details: artificial membrane, 0.25 h
Escherichia coli [10] = assay: Induction of morphological changes in Escherichia coli ATCC 25922 at MBD measured after 1 hr by atomic force microscopic analysis; format: functional, organism-based
Escherichia coli [11] = assay: Induction of morphological changes in Escherichia coli ATCC 25922 assessed as membrane blebbing at MBD measured after 1 hr by scanning electron microscopic analysis; format: functional, organism-based
Escherichia coli [12] = assay: Induction of morphological changes in Escherichia coli ATCC 25922 assessed as hole formation at MBD measured after 1 hr by scanning electron microscopic analysis; format: functional, organism-based
Staphylococcus aureus [13] = assay: Induction of morphological changes in Staphylococcus aureus ATCC 29213 at MBD measured after 1 hr by atomic force microscopic analysis; format: functional, organism-based
Staphylococcus aureus [14] = assay: Induction of morphological changes in Staphylococcus aureus ATCC 29213 assessed as membrane creping at MBD measured after 1 hr by atomic force microscopic analysis; format: functional, organism-based
Staphylococcus aureus [15] = assay: Induction of morphological changes in Staphylococcus aureus ATCC 29213 assessed as cell content leakage at MBD measured after 1 hr by atomic force microscopic analysis; format: functional, organism-based
Escherichia coli [16] = assay: Induction of morphological changes in Escherichia coli ATCC 25922 assessed as pore formation at MBD measured after 1 hr by transmission electron microscopic analysis; format: functional, organism-based
Escherichia coli [17] = assay: Induction of morphological changes in Escherichia coli ATCC 25922 assessed as cell content leakage at MBD measured after 1 hr by transmission electron microscopic analysis; format: functional, organism-based
Escherichia coli [18] = assay: Induction of morphological changes in Escherichia coli ATCC 25922 assessed as appearance of visible sparse cytoplasmic distribution at MBD measured after 1 hr by transmission electron microscopic analysis; format: functional, organism-based
Staphylococcus aureus [19] = assay: Induction of morphological changes in Staphylococcus aureus ATCC 29213 assessed as cytoplasmic leakage at MBD measured after 1 hr by transmission electron microscopic analysis; format: functional, organism-based
RAW264.7 [20] = assay: Cytotoxicity against mouse RAW264.7 cells assessed as cell viability at 2 to 64 uM measured after 18 to 24 hrs by MTT assay relative to control; format: cell-based; details: raw264.7, 64 µM
In short: (§3)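 MTT assay: RAW264.7 cells seeded at 1.0–2.0×10^4 per well and exposed to peptide (2–64 µM) for 18–24 h at 37 °C in 5% CO2. MTT (0.5 mg/mL) added for 4 h, formazan dissolved in DMSO, read at 570 nm. At least three independent experiments with triplicate wells.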

Escherichia coli [21] = assay: Bactericidal activity against Escherichia coli ATCC 25922 assessed as reduction in bacterial growth at MBC by time-kill assay; format: functional, organism-based
In short: (§4)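 Time-kill assay. E. coli ATCC 25922, S. aureus ATCC 29213 or C. albicans cgmcc 2.2086 at a final 0.5-1×10^5 CFU mL-1 treated at 1×MBC/MFC. Aliquots collected at different times to calculate survival, with an untreated control. Mean of three independent experiments, each with three technical replicates.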

Candida albicans [22] = assay: Fungicidal activity against Candida albicans cgmcc2.2086 assessed as reduction in bacterial growth at MFC by time-kill assay; format: functional, organism-based; in short: as §4
Lipid bilayer [23] = assay: Induction of membrane disruption in PC/CL large unilamellar vesicles assessed as calcein-entrapped liposome leakage at 1 uM after 15 mins by spectrofluorophotometric assay relative to control; details: artificial membrane, 0.25 h
Escherichia coli [24] = assay: Induction of cytoplasmic membrane depolarization in Escherichia coli ATCC 25922 at MIC up to 3000 secs by DiSC3-5 dye-based fluorescence spectrophotometric method; format: organism-based
In short: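 Mid-log E. coli ATCC 25922 (OD600 0.05) equilibrated with 0.4 μM DiSC3-5 and 100 mM K+ in 5 mM HEPES pH 7.4 with 20 mM glucose until fluorescence was stably quenched. Peptide then added in a 1-cm cuvette, and fluorescence (ex 622/em 670 nm) followed from 0 to 3000 s. Triplicate independent runs.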

RAW264.7 [25] = assay: Cytotoxicity against mouse RAW264.7 cells assessed as reduction in cell viability at 2 to 64 uM measured after 18 to 24 hrs by MTT assay relative to control; format: cell-based; details: raw264.7, 64 µM; in short: as §3
[26] = Conformational stability in 50% trifluoro-ethyl alcohol assessed as alpha-helical structural propensity at 35 uM by CD spectra analysis; format: physicochemical
In short: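 CD spectra from 190 to 250 nm of peptide at 35 μM in 10 mM PBS, 30 mM SDS micelles or 50% TFE, recorded in a 1.0-mm quartz cell. Ellipticity was converted to mean residue ellipticity. Three independent scans, each averaged over more than 3 runs.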

H-AARIILRWRFR-NH2
Activity (Staphylococcus aureus [1]): 99.99%
Activity (Candida albicans [2]): 99.99%
Activity (Pseudomonas aeruginosa [3]): Active
Activity (Pseudomonas aeruginosa [4]): Active
Activity (Candida albicans [5]): Active
Activity (Staphylococcus aureus [6]): Active
Activity (Escherichia coli [7]): Active
Activity (Lipid bilayer [8]): > 40%
Activity (Lipid bilayer [9]): < 5%
Activity (Escherichia coli [10]): Active
Activity (Escherichia coli [11]): Active
Activity (Escherichia coli [12]): Active
Activity (Staphylococcus aureus [13]): Active
Activity (Staphylococcus aureus [14]): Active
Activity (Staphylococcus aureus [15]): Active
Activity (Escherichia coli [16]): Active
Activity (Escherichia coli [17]): Active
Activity (Escherichia coli [18]): Active
Activity (Staphylococcus aureus [19]): Active

CC[C@H](C)[C@H](NC(=O)CN)C(=O)NCC(=O)N[C@@H](C)C(=O)N[C@H](C(=O)N[C@@H](CC(C)C)C(=O)N[C@@H](CCCCN)C(=O)N[C@H](C(=O)N[C@@H](CC(C)C)C(=O)N[C@H](C(=O)N[C@H](C(=O)NCC(=O)N[C@@H](CC(C)C)C(=O)N1CCC[C@H]1C(=O)N[C@@H](C)C(=O)N[C@@H](CC(C)C)C(=O)N[C@H](C(=O)N[C@@H](CO)C(=O)N[C@@H](Cc1c[nH]c2ccccc12)C(=O)N[C@H](C(=O)N[C@@H](CCCCN)C(=O)N[C@@H](CCCNC(=N)N)C(=O)N[C@@H](CCCCN)C(=O)N[C@@H](CCCNC(=N)N)C(=O)N[C@@H](CCC(N)=O)C(=O)N[C@@H](CCC(N)=O)C(N)=O)[C@@H](C)CC)[C@@H](C)CC)[C@@H](C)O)[C@@H](C)O)C(C)C)C(C)C [MELITTIN]
Activity (RAW264.7 [20]): Toxic
Activity (Escherichia coli [21]): Active
Activity (Candida albicans [22]): Active
Activity (Lipid bilayer [23]): > 85%

CC[C@H](C)[C@H](NC(=O)[C@H](CCCCN)NC(=O)[C@H](C)NC(=O)[C@H](C)N)C(=O)N[C@H](C(=O)N[C@@H](CC(C)C)C(=O)N[C@@H](CC(N)=O)C(=O)N1CCC[C@H]1C(=O)N[C@@H](CCCCN)C(=O)N[C@@H](Cc1ccccc1)C(=O)N[C@@H](CCCNC(=N)N)C(=O)N[C@@H](CS)C(=O)N[C@@H](CCCCN)C(=O)N[C@@H](C)C(=O)N[C@@H](C)C(=O)N[C@@H](Cc1ccccc1)C(=O)N[C@@H](CS)C(N)=O)[C@@H](C)CC (H-AAKIILNPKFRCKAAFC-NH2)
Activity (Escherichia coli [24]): Active

H-AARRILRWIFR-NH2
Activity (RAW264.7 [25]): > 89.76%
Stability [26]: Stable
